Data: the EternaBench riboswitch data

Tested on: MS2 coat protein
Experiment: apparent Kd, MS2 coat protein; higher = weaker binding; RNA-MaP array; FMN 200 µM where present
How it was run: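 Binding was read on Illumina sequencing-chip clusters where stalled E. coli RNA polymerase had transcribed each design. A titration of SNAP-549-labelled MS2 coat protein began at 0.7 or 1.5 nM and doubled to 3 µM, once without ligand and once with constant ligand, in 100 mM Tris-HCl pH 7.5, 80 mM KCl, 4 mM MgCl2, BSA, DTT, yeast tRNA and Tween-20. The apparent Kd is the median of filtered per-cluster binding-curve fits, based on green signal normalised to red-channel RNA signal and control-cluster median Fmax.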

[1] = designed as: ON switch for flavin mononucleotide, no ligand
[2] = ligand present: flavin mononucleotide, designed as: ON switch for flavin mononucleotide
[3] = designed as: OFF switch for flavin mononucleotide, no ligand
[4] = ligand present: flavin mononucleotide, designed as: OFF switch for flavin mononucleotide

Row | Sequence | apparent Kd [1] | apparent Kd [2] | apparent Kd [3] | apparent Kd [4]
1 | UAAACAUGAGGAUCACCCAUGUAAAGAUCGGUAGUAGAGAGUGAGGAUAUACUAAAAUUUAUAGAGUAGAAGGCACUGGGUUCU | 0.0384 µM | 0.0286 µM |  | 
2 | UUCCGGCGUGUAGGAUAUGGAUCCGAUUAGGAUCCAGAAGGACAUGAGGAUCACCCAUGUACAUGUAAACAGUCAUCACCGGAC |  |  | 0.00963 µM | 0.0873 µM
3 | ACGGUGGUCACAGGAUAUCCGGCCCGCGUGCCUGGAGAAGGGUGACUCAGAACCACAUGAGGAUCACCCAUGUGCCUUACCGUA | 0.0526 µM | 0.0239 µM |  | 
4 | GCGAUUUUGUAAGGAUAUACACCAGUUUCAAGUGUAGAAGGUACUUACAUGAGGAUCACCCAUGUAUACUUGGAUAAUAGUCGC | 0.0174 µM | 0.0175 µM |  | 
5 | UUGUUUCGUCAUUAACAUGAGGAUCACCCAUGUAUCGUCUCAAAGGAUAUAUAUGCUUGUUUGCUAUAGAAGGUUGAUUGUUGU | 0.0712 µM | 0.0672 µM |  | 
6 | CGAUAGGACAGAGGAUAUACACAUGAGGAUCACCCAUGUGAUUACAAUUCUUAAGAUUCAAACAUGUAGAAGGCUGUCCUAUCG |  |  | 0.00925 µM | 0.0174 µM
7 | UGUAUGGACAGAGGAUAUACCGAUAGGAUCUACUAUCGAACAAUCCUCACAUGAGGAUCACCCAUGUAGAAGGCUGUCCAUACU |  |  | 0.0241 µM | 0.283 µM
8 | CCCGGGUUUGUGAGGAUAUUGGGCCCGAAAGGGCCCGAGAAGGCACAUGAGGAUCACCCAUGUAAGGGCCCGGG |  |  | 0.0258 µM | 0.0264 µM
9 | GGCGCCCGGGCGGAGUCCCACACACAUGAGGAUCACCCAUGUAGAAGGCGCUGCCGCAAGGUCAGCGAGGAUAUACAUUAAGGA |  |  | 0.0148 µM | 0.0458 µM
10 | AAGAAGUGAGGAUAUCGAAGACUGUCGAAAAGACAGUCGAACGAGAAGGCACAUGAGGAUCACCCAUGUAAGAA |  |  | 0.0241 µM | 0.0345 µM
11 | GUCACACACCGCUCCGUGUCUGACAUGAGGAUCACCCAUGUGAGAAGGUAGCGUCGCAGUAACGUUAAGGAUAUCACGUACAGA |  |  | 0.00704 µM | 0.0074 µM
12 | GGAUGACAAAGUCAUCCAAUUCGAACAUGAGGAUCACCCAUGUAGGAUAUGCUACUCAAAGAGUAGCAGAAGGACAUGUGCUUU |  |  | 0.0377 µM | 0.167 µM
13 | UUAUAUAGUGUGAGGAUAUGCUGGUCCUUGGAUCAGCAGAAGGCACAUGAGGAUCACCCAUGUAGUUUAUUAUU |  |  | 0.0302 µM | 0.13 µM
14 | GAAUGAAAGCAGAAGGCCGCACAUGAGGAUCACCCAUGUGAAAACAGAUGGAGGAUAUGCGAACGUUCGCUUUGAAAAGUAAAG | 0.0135 µM | 0.00635 µM |  | 
15 | GCGAUUUUGUAAGGAUAUACUCGAGUUUUAAGAGUAGAAGGUACUUACAUGAGGAUCACCCAUGUCUAACGUAAUACUAGUCGC | 0.0103 µM | 0.00924 µM |  | 
16 | ACAUGAGGAUCACCCAUGUUCACAUAGGAUAUUGAUUAUAUUGGAUAUAGAAUAUUUAUAAUACACAAGAAGGAUGCAAGAUGG | 0.0164 µM | 0.0135 µM |  | 
17 | UGAGUGCGUGUUAGGAUAUGGUUUGGUAUUUCGGGCUAGAAGGGACAUGAGGAUCACCCAUGUAAUUGAUAGGU |  |  | 0.047 µM | 0.053 µM
18 | GCGCUGCGUCAGAAGGGCCGAAAAGAGAAGACGGCAGGAUAUGACAUGAGGAUCACCCAUGUACACGUCGCCGUGGGUGUUGGA |  |  | 0.0579 µM | 0.065 µM
19 | CGUUUAUUUAUGGGUUUAGAUUAUGAGGAUAUCAUUUUUUUAUACAUGAGGAUCACCCAUGUUACUGAGAAGGCAUAAUUAACG | 0.0164 µM | 0.00709 µM |  | 
20 | GUGGGUCGGGAGGAUAUUCGGGCUCAUGGGCUUGGAGAAGGCUCGACAUGAGGAUCACCCAUGUAAGUGUUCUU |  |  | 0.05 µM | 0.621 µM
21 | AAUGUUUGAUUCCACUUAUACAUGAGGAUCACCCAUGUUAUCGAGGAUAUGCAUUAAAGUGUUUAGCAGAAGGCGAUGUAAUUG |  |  | 0.00742 µM | 0.0236 µM
22 | GUGUACAGAGGAUAUACAUAAGCAUGGAAACAUGCAUCUUCACAUGAGGAUCACCCAUGUAGAAGGCUGUACAC |  |  | 0.0181 µM | 0.0756 µM
23 | GUAGCAUUGAGAGGAUAUCCAUACCGGAAACGGACAUGAGGAUCACCCAUGUCGCGAAAGCGGUGGGAGAAGGCUCUAUGCUAC | 0.00452 µM | 0.00446 µM |  | 
24 | CAUCAGUGAGGAUAUCGGGCCUGUGGCUGCUCAGCCCGGUUCGAGAAGGCACAUGAGGAUCACCCAUGUGACGU |  |  | 0.0204 µM | 0.0468 µM
25 | GUAGGGUCAGGAUAUACGGGCGGGAGGAUGUAGUGGAGUUGGUAGAAGGGACAUGAGGAUCACCCAUGUGAGAA |  |  | 0.0307 µM | 0.0278 µM
26 | GCGUUUACGGUUGACACUUAGCGAGAGGAUAUGGAAAACAAGACAUGAGGAUCACCCAUGUACUAUCAGAAGGCUCGAGUACGC | 0.00865 µM | 0.00529 µM |  | 
27 | AGUAAAGGCCUGAGGUGUCCGAACAUGAGGAUCACCCAUGUAGAGGAUAUAGGUGGAAGUGACGCCUAGAAGGCUACGUGUCAU |  |  | 0.0088 µM | 0.011 µM
28 | AACCAACAUGAGGAUCACCCAUGUUCUCAGACGUUUAGGUCACAGGAUAUUCGUGCUUGUGGGACGGAGAAGGGUGCCUCGCUG | 0.0927 µM | 0.125 µM |  | 

Row | Sequence | apparent Kd [1] | apparent Kd [2] | apparent Kd [3] | apparent Kd [4]
29 | AGCUGUGGCCGAGGAUAUCUAACUUCAAAUACCGACGUAUAGUCGGACAUGAGGAUCACCCAUGUAGAGAAGGCGGUCUCAGCA |  |  | 0.0161 µM | 0.0267 µM
30 | GACUGCCGAGGAUAUACAUGAGGAUCACCCAUGUGCUUCAGCAUUUUUUAAUGCAUGGGUAGAAGGCGGUAGUC |  |  | 0.0326 µM | 0.0685 µM
31 | AGUUUCUUGUAAGGAUAUACUAGCGAUAAGCUAGUAGAAGGUACUGUCUAUUGUAUCACUAUUUUACAUGAGGAUCACCCAUGU | 0.00713 µM | 0.0062 µM |  | 
32 | GUGACGAAUGUAGGAUAUGCUGAGGAAUACUCAGCAGAAGGACAUGAGGAUCACCCAUGUCAUCCUAAUAAUAAAUAACGUCAC |  |  | 0.0123 µM | 0.0174 µM
33 | CGCACUAUACAUGAGGAUCACCCAUGUAAUUAUGAGAUAGUCAGAAGGCAUUAUUAGUGAUUUAAUGAGGAUAUGAAUAGUGCG | 0.0798 µM | 0.0112 µM |  | 
34 | UUAUUAGCAGGAUAUAUCCAGGAUUACAUGAGGAUCACCCAUGUGACCGCUUGAGAUUCUAUAGAAGGGCUUUAUU |  |  | 0.0296 µM | 0.0298 µM
35 | GGCUAGUCAGGAUAUACGAACAUGUCAAAAGACGUGAAGGGACAUGAGGAUCACCCAUGUAGAAGGGACUAGCG |  |  | 0.0295 µM | 0.141 µM
36 | UGUUGUAUUACAGGAUAUCUAGUAUUAUUAUUUAGAGAAGGGUAUUCACAUGAGGAUCACCCAUGUAUAUACGAGGAAGUUGUG | 0.0382 µM | 0.0401 µM |  | 
37 | UGCAUGUAAGGAUAUGCAACCUGCGCUCAUUAGCAGGUCAAGCAGAAGGUACAUGAGGAUCACCCAUGUGUCCG |  |  | 0.0312 µM | 0.156 µM
38 | AGGAGAAAUGUAGGAUAUGGGCGUAUAUAUGGGCAAAGCGCAUAUAUACGCCCAGAAGGACAUGAGGAUCACCCAUGUUUCCCU |  |  | 0.0126 µM | 0.0129 µM
39 | AGUGGGCUAGGAUAUCGAUGAACUCACAUGAGGAUCACCCAUGUGUCUUCGGUGGGCUCACGAGAAGGAGUAAGUU |  |  | 0.0176 µM | 0.0232 µM
40 | UCGUGAAGGAUAGGAUAUGGACAUGAGGAUCACCCAUGUACAUGGGAAUGAAUACUGAAUUUGUACUAGAAGGGUUACAUAAAU |  |  | 0.0444 µM | 0.0395 µM
41 | AUAUAUAGUGUGAGGAUAUGCUGGUCCUUGGAUCAGCAGAAGGCACAUGAGGAUCACCCAUGUAGUUUAUUUUG |  |  | 0.0175 µM | 0.077 µM
42 | UUAACAUGAGGAUCACCCAUGUAAAGAACGGUUAAUUAAAGUGAGGAUAUACAAAAUUUUAUAUUGUAGAAGGCACUGGGUACA |  | 0.0229 µM |  | 
43 | AGUGUCAUCGAGAAGGCCUCAACAUGAGGAUCACCCAUGUUGCAAAAUGGGAGGAUAUCGCGCGUUCAAAAACGUUUCGUAGCA | 0.0423 µM | 0.0176 µM |  | 
44 | UCUGUUCAAGGAUAUGCGUAAUGUGUUACGGCACAAGGUCUACAUGAGGAUCACCCAUGUAGAAGGUGAUCAGA |  |  | 0.0208 µM | 0.0224 µM
45 | UGUGUUAUUGGAGGAUAUCGAUAUCAAACAUGAGGAUCACCCAUGUUGAGGAUCACACAUGUCCAUGAGAAGGCCGACGUAGUG | 0.0105 µM | 0.0105 µM |  | 
46 | GUAGCUAUCGCAGGAUAUCCUCAGGCGAAAGCCACAUGAGGAUCACCCAUGUAAAUUAAGAAUUUGGAGAAGGGCGAUAGCUAC | 0.479 µM | 0.0273 µM |  | 
47 | GUGGUCAGACAUGAGGAUCACCCAUGUGGAAUAAAUAACAGACAGGAUAUCUAAUAUAGGAUAUAGGAGAAGGGUCGAUUGGUG | 0.089 µM | 0.0853 µM |  | 
48 | CUCCCGAUCACAGGAUAUGCACAUACAAUUAAGGCAGAAGGGUGAUAGUCGGCCGGACAUGAGGAUCACCCAUGUGCAAGGAUA | 0.285 µM | 0.0852 µM |  | 
49 | CACAUUUUAACAGGAUAUGUAAGGUUGUUUAUUAUUGCAUUUACACUCAUUACAGAAGGGUUAUACAUGAGGAUCACCCAUGUG | 0.0201 µM | 0.0145 µM |  | 
50 | UGAUAGGACAGAGGAUAUGCCGAUAGGAUCUACUAUCGAAGAAUCCUCACAUGAGGAUCACCCAUGUAGAAGGCUGUUCUAUCU |  |  | 0.00818 µM | 0.033 µM
51 | UCGGCGCGAGGAUAUACGUUUGCGCGUUUUCGUUUUUGCGUACAUGAGGAUCACCCAUGUAGAAGGCGCGCCGC |  |  | 0.0128 µM | 0.018 µM
52 | GCCAACUCAUGAGGAUAUGGCACCUUAUUGGUGCCAGAAGGCGUGUCAAUUGACAUGAGGAUCACCCAUGUAUUAUAGUUGGCA | 0.446 µM | 0.0703 µM |  | 
53 | CCAGAUAUGUGAGGAUAUAUAGUGGAAUACACUAUAGAAGGUAUGUGAGAACAUGAGGAUCACCCAUGUCAUUGGAUAUCUGGA | 0.0335 µM | 0.0381 µM |  | 
54 | GUAAGCGACCAGAAGGGUGACAUGAGGAUCACCCAUGUAGAUGUGUUCCCGCUUGGGAACCGUCCACAGGAUAUGGUUGGCUAU | 0.0353 µM | 0.018 µM |  | 
55 | GUAGCUAUCGGAGGAUAUUCAUUAAACAUGAGGAUCACCCAUGUUAAAUUGGGAGAAGGCCGAUAGCUACAAGAGCGAAAGCUC | 0.00716 µM | 0.00545 µM |  | 
